Results of several laboratories.
Observed: metabolic stability

| SMILES | test system | setting | measurement | value |
| --- | --- | --- | --- | --- |
| Cc1ccc(N(C)c2ccc(NC(=O)CN(C)c3cc(F)ccc3N3CCCC3=O)cc2)cc1 | rat, hepatocytes |  | hepatocyte CLint | 91 µL/min/10⁶ cells |
| Cc1cc(S(=O)(=O)NC2CCC(CC3CCN(c4ccc(C5CCC(=O)NC5=O)cc4)CC3)CC2)ccc1Nc1ncc(C(F)(F)F)c(N2CCC[C@](C)(O)C2)n1 (some centres unmarked) | rat, liver microsomes | 1 µM | scaled CLint | < 21 mL/min/kg |
| COc1cc(-c2cc(C(C)=O)n3ccccc23)c(OC)cc1Cn1ccnc1 | rat, liver microsomes | 1 µM, pH 7.4 | scaled CLint | 145 mL/min/kg |
| COc1cnc(Nc2cnnc3ccc(-c4ccc(N5CCN(C)CC5)cc4)cc23)nc1 | rat, hepatocytes |  | hepatocyte CLint | > 300 µL/min/10⁶ cells |
| CNS(=O)(=O)c1ccc(Nc2ncc(C(F)(F)F)c([C@H]3CC[C@](C)(O)CC3)n2)c(C)c1 | rat, liver microsomes | 1 µM | scaled CLint | 30 mL/min/kg |
| N#Cc1ccc(-c2csc(CNC(=O)[C@H]3CCCN(C(=O)COCCF)C3)n2)cc1 | male Sprague-Dawley rat, liver microsomes | 0.5 µM | microsomal CLint | 40 µL/min/mg |
| Cc1cc(S(=O)(=O)NC2CC(N3CCN(CC4CCN(c5cccc6c5n(C)c(=O)n6C5CCC(=O)NC5=O)CC4)CC3)C2)ccc1Nc1ncc(C(F)(F)F)c(N2CCC[C@](C)(O)C2)n1 (some centres unmarked) | rat, liver microsomes | 1 µM | scaled CLint | < 21 mL/min/kg |
| Cc1ccc(Nc2cnnc3ccc(-c4ccc(N5CCCN(C)CC5)cc4)cc23)cn1 | rat, hepatocytes |  | hepatocyte CLint | 10 µL/min/10⁶ cells |
| Cc1ccc(Oc2ccc(NC(=O)COc3ccccc3N3CCCC3=O)cc2)cc1 | rat, hepatocytes |  | hepatocyte CLint | 68 µL/min/10⁶ cells |
| N#Cc1ccc(C[C@H](NC(=O)c2cc3cc(F)ccc3[nH]2)C(=O)N2CCc3ccccc32)cc1 | rat, liver microsomes | 10 µM, pH 7.4 | microsomal CLint | 9.1 µL/min/mg |
| CCONC(=O)N1CCC[C@H](C(=O)NCc2nc(-c3ccc(C#N)cc3)cs2)C1 | male Sprague-Dawley rat, liver microsomes | 0.5 µM | microsomal CLint | 33 µL/min/mg |
| COc1cc(NC(=O)Cn2cc(Cl)c3ccc(-c4cnn(C)c4)cc32)cc(OC)c1OC | rat, hepatocytes |  | hepatocyte CLint | < 1 µL/min/10⁶ cells |
| C[C@]1(O)CCCN(c2nc(Nc3ccc(S(=O)(=O)N[C@@H]4CCN(CC5CCN(c6ccc(C7CCC(=O)NC7=O)cc6F)CC5)C[C@H]4F)cc3F)ncc2C(F)(F)F)C1 (some centres unmarked) | rat, liver microsomes | 1 µM | scaled CLint | < 21 mL/min/kg |
| N#Cc1ccc(C[C@H](Nc2nnc(-c3ccc(Br)cc3)s2)C(=O)N2CCc3ccccc32)cc1 | rat, liver microsomes | 10 µM, pH 7.4 | microsomal CLint | 46.2 µL/min/mg |
| Cc1cc(S(=O)(=O)N[C@H]2C[C@H](CN3CCN(c4ccc(C5CCC(=O)NC5=O)c(Cl)c4)CC3)C2)ccc1Nc1ncc(C(F)(F)F)c(N2CCC[C@](C)(O)C2)n1 (some centres unmarked) | rat, liver microsomes | 1 µM | scaled CLint | 36 mL/min/kg |
| Cc1ccc(-c2csc(CNC(=O)[C@H]3CCCN(C(=O)COCCF)[C@H]3C)n2)cn1 | male Sprague-Dawley rat, liver microsomes | 0.5 µM | microsomal CLint | 31 µL/min/mg |

| SMILES | test system | setting | measurement | value |
| --- | --- | --- | --- | --- |
| C[C@]1(O)CCCN(c2nc(Nc3ccc(S(=O)(=O)N[C@H]4CC[C@H](CN5CCN(c6ccc(C7CCC(=O)NC7=O)cc6F)CC5)CC4)cc3F)ncc2C(F)(F)F)C1 (some centres unmarked) | rat, liver microsomes | 1 µM | scaled CLint | < 21 mL/min/kg |
| N#Cc1ccc(-c2csc(CNC(=O)[C@H]3CCCN(C(=O)COC4CC4)C3)n2)cc1 | male Sprague-Dawley rat, liver microsomes | 0.5 µM | microsomal CLint | 100 µL/min/mg |
| Cc1[nH]c(C)c(S(=O)(=O)Nc2ccc(C(F)(F)F)c(Cl)c2)c1C(=O)N1CCC(F)(F)C1 | rat, liver microsomes |  | microsomal CLint | 87 µL/min/mg |
| C[C@H]1CN(CC2CCN(c3ccc(C4CCC(=O)NC4=O)cc3F)CC2)CC[C@H]1NS(=O)(=O)c1ccc(Nc2ncc(C(F)(F)F)c(N3CCC[C@](C)(O)C3)n2)c(F)c1 (some centres unmarked) | rat, liver microsomes | 1 µM | scaled CLint | 45 mL/min/kg |
| Cc1ccc(Oc2ccc(NC(=O)CN(C)c3ccccc3N3CCCC3=O)cc2)cc1 | rat, hepatocytes |  | hepatocyte CLint | > 92 µL/min/10⁶ cells |
| CCOCC(=O)N1CCC[C@H](C(=O)NCc2nc(-c3ccc(C#N)nc3)cs2)C1 | male Sprague-Dawley rat, hepatocytes | 0.5 µM | scaled CLint | 17 mL/min/kg |
| Cc1ccc(Oc2ccc(NC(=O)CNc3ccccc3-n3cncn3)cc2)cc1 | rat, hepatocytes |  | hepatocyte CLint | 46 µL/min/10⁶ cells |
| Cc1cc(S(=O)(=O)N[C@H]2CC[C@H](CN3CCN(c4ccc(C5CCC(=O)NC5=O)c(Cl)c4)CC3)CC2)ccc1Nc1ncc(C(F)(F)F)c(N2CCC[C@](C)(O)C2)n1 (some centres unmarked) | rat, liver microsomes | 1 µM | scaled CLint | < 21 mL/min/kg |
| CC(C)N(c1ccc(C#N)cc1)c1ccc(NC(=O)CN(C)c2ccccc2N2CCCC2=O)cn1 | rat, hepatocytes |  | hepatocyte CLint | 92 µL/min/10⁶ cells |
| NCCOCC(=O)N1CCC[C@H](C(=O)NCc2nc(-c3ccc(C(F)(F)F)cc3)cs2)C1 | male Sprague-Dawley rat, liver microsomes | 0.5 µM | scaled CLint | < 5.6 mL/min/kg |
| Cc1ccc(N(C)c2ccc(NC(=O)CN(C)c3ccccc3N3CCCC3=O)cn2)cc1 | rat, hepatocytes |  | hepatocyte CLint | > 92 µL/min/10⁶ cells |
| NCCCOCC(=O)N1CCC[C@H](C(=O)NCc2nc(-c3ccc(C4CC4)cc3)cs2)C1 | male Sprague-Dawley rat, liver microsomes | 0.5 µM | microsomal CLint | 15 µL/min/mg |
| Cc1ccc(N(c2ccc(NC(=O)CN(C)c3ccccc3N3CCCC3=O)cn2)C(C)C)cc1 | rat, hepatocytes |  | hepatocyte CLint | 86 µL/min/10⁶ cells |
| O=C(NCc1nc(-c2ccc(C(F)(F)F)cc2)cs1)[C@H]1CCCN(C(=O)CO[C@H]2CCCNC2)C1 | male Sprague-Dawley rat, liver microsomes | 0.5 µM | microsomal CLint | 3.6 µL/min/mg |
| N#Cc1ccc(C[C@H](Nc2nnc(-c3cccc(F)c3)s2)C(=O)N2CCc3ccccc32)cc1 | rat, liver microsomes | 10 µM, pH 7.4 | microsomal CLint | 14.7 µL/min/mg |
| CN(CC(=O)Nc1ccc(N(C)c2ccc(Cl)c(F)c2)cc1)c1ccccc1N1CCCC1=O | rat, hepatocytes |  | hepatocyte CLint | 79 µL/min/10⁶ cells |
